Assay results: ChEMBL document CHEMBL5352462, “Resveratrol derivatives: Synthesis and their biological activities” (Eur J Med Chem, 2023)

How the values were obtained:
HT-29 = experiment: Cytotoxicity against human HT-29 cells incubated for 24 hrs by MTT assay; assay type: functional, cell-based; settings: HT-29, 24 h
In short: (§1)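 Cells plated at 1.5 × 10⁵ per well, allowed to adhere overnight, medium refreshed, then treated at 10, 50 and 100 μM for 24 h; DMSO vehicle controls (<0.1%). Medium replaced after 72 h. MTT at 5 mg/mL in PBS added, 3 h at 37 °C in 5% CO₂; formazan dissolved in DMSO, absorbance read at 550 nm. IC50 from dose-response curves, mean ± SE of three independent experiments.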

MIA PaCa-2 = experiment: Cytotoxicity against human MIA PaCa-2 cells incubated for 24 hrs by MTT assay; assay type: functional, cell-based; settings: MIA PaCa-2, 24 h; in short: as §1
[1] = Lipophilicity, logP of compound; assay type: physicochemical; settings: octanol/water
In short: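 Log P calculated in silico, not measured experimentally.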

[2] = biological target: Microtubule-associated protein tau (Homo sapiens) (UniProt P10636); experiment: Inhibition of Tau in human Huh-7 cells at 40 uM relative to control; assay type: cell-based
Chain of Microtubule-associated protein tau (Homo sapiens) (P10636 whole entry): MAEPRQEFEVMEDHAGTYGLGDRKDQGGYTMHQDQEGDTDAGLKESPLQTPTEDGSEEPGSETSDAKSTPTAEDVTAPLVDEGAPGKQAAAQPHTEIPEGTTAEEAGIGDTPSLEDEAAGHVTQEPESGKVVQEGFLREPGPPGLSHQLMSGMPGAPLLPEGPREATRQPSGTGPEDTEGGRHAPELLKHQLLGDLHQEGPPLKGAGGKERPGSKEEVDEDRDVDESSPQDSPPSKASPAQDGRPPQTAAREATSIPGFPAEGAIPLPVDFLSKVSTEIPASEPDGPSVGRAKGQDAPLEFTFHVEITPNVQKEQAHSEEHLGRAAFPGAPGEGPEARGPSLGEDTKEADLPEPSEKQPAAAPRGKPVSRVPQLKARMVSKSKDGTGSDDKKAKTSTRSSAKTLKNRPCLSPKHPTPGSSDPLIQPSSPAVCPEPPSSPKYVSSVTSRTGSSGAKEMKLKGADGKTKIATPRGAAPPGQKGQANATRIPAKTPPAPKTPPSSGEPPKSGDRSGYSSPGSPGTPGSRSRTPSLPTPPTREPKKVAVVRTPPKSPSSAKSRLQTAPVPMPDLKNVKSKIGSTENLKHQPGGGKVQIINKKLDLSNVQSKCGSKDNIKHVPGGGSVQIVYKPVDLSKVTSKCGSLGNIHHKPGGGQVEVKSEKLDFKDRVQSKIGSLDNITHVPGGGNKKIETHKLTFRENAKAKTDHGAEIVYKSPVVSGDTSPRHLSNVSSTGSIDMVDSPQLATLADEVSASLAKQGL

HCT cell line [3] = experiment: Cytotoxicity against HCT cell expressing KRAS assessed as growth inhibition by measuring synthetic lethality at 0.2 uM relative to control; assay type: functional; settings: Homo sapiens
HCT cell line [4] = experiment: Cytotoxicity against HCT cell expressing KRAS assessed as growth inhibition by measuring synthetic lethality at 2 uM relative to control; assay type: functional; settings: Homo sapiens
HCT cell line [5] = experiment: Cytotoxicity against HCT cell expressing KRAS assessed as growth inhibition by measuring synthetic lethality at 20 uM relative to control; assay type: functional; settings: Homo sapiens
RKO = experiment: Cytotoxicity against human RKO cell expressing KRAS assessed as growth inhibition by measuring synthetic lethality at 0.2 uM relative to control; assay type: functional
HCT-116 [6] = experiment: Cytotoxicity against HCT-116 cell expressing KRAS assessed as growth inhibition by measuring synthetic lethality at 2 uM relative to control; assay type: functional; settings: Homo sapiens
HCT-116 [7] = experiment: Cytotoxicity against HCT-116 cell expressing KRAS assessed as growth inhibition by measuring synthetic lethality at 20 uM relative to control; assay type: functional; settings: Homo sapiens
COLO 320 [8] = experiment: Cytotoxicity against human COLO 320 cell expressing KRAS assessed as growth inhibition by measuring synthetic lethality at 0.2 uM relative to control; assay type: functional
COLO 320 [9] = experiment: Cytotoxicity against human COLO 320 cell expressing KRAS assessed as growth inhibition by measuring synthetic lethality at 2 uM relative to control; assay type: functional
COLO 320 [10] = experiment: Cytotoxicity against human COLO 320 cell expressing KRAS assessed as growth inhibition by measuring synthetic lethality at 20 uM relative to control; assay type: functional
SNU-C1 [11] = experiment: Cytotoxicity against human SNU-C1 cell expressing KRAS assessed as growth inhibition by measuring synthetic lethality at 0.2 uM relative to control; assay type: functional
SNU-C1 [12] = experiment: Cytotoxicity against human SNU-C1 cell expressing KRAS assessed as growth inhibition by measuring synthetic lethality at 2 uM relative to control; assay type: functional
SNU-C1 [13] = experiment: Cytotoxicity against human SNU-C1 cell expressing KRAS assessed as growth inhibition by measuring synthetic lethality at 20 uM relative to control; assay type: functional
[14] = biological target: Calcitonin gene-related peptide type 1 receptor (Homo sapiens) (UniProt Q16602); experiment: Inhibition of human CGRP1 at 30 uM relative to control
Chain of Calcitonin gene-related peptide type 1 receptor (Homo sapiens) (Q16602 whole entry): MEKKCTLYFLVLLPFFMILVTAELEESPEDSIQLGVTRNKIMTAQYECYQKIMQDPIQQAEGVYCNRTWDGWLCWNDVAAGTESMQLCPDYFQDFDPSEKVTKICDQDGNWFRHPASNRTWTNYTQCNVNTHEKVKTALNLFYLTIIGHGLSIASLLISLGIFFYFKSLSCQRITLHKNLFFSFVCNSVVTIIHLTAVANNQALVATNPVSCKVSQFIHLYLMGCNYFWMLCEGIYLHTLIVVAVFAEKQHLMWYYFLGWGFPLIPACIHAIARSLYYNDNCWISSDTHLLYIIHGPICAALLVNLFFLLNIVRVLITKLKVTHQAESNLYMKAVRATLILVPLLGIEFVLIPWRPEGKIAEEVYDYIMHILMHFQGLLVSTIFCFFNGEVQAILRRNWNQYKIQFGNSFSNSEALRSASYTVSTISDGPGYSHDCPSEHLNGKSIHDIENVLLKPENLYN

[15] = biological target: Calcitonin gene-related peptide type 1 receptor (Homo sapiens, UniProt O60894+Q16602); experiment: Inhibition of human CGRP1
Chain of Calcitonin gene-related peptide type 1 receptor (Q16602 whole entry, one chain of several): as the sequence (Q16602 whole entry) above

**Q.** Which IC50 (HT-29) does the source give for `Oc1ccc(/C=C/c2cc(O)c(O)c(O)c2)c(O)c1` here?
**A.** Its IC50 is 78 µM.

**Q.** And the IC50 (MIA PaCa-2)?
**A.** The IC50 was 96 µM.

**Q.** And the logP [1]?
**A.** Its logP is 2.28.

**Q.** What does the source list for `COc1cc(-c2cc3ccc(O)cc3o2)cc(OC)c1OC`?
**A.** inhibition [2]: 58%; IC50 (HT-29): 14 µM; logP [1]: 2.61; inhibition at 0.2 µM (HCT cell line [3]): 0%; inhibition at 2 µM (HCT cell line [4]): 0.5%; inhibition at 20 µM (HCT cell line [5]): 0%; inhibition at 0.2 µM (RKO): 0%; inhibition at 2 µM (HCT-116 [6]): 6.3%; inhibition at 20 µM (HCT-116 [7]): 87.4%; inhibition at 0.2 µM (COLO 320 [8]): 0%; inhibition at 2 µM (COLO 320 [9]): 4.4%; inhibition at 20 µM (COLO 320 [10]): 0%; inhibition at 0.2 µM (SNU-C1 [11]): 8.7%; inhibition at 2 µM (SNU-C1 [12]): 8.7%; inhibition at 20 µM (SNU-C1 [13]): 14.9%; inhibition [14]: 54.2%; IC50 [15]: 2.41 µM

**Q.** For `COc1ccc(-c2cc3cc(OC)cc(OC)c3[nH]2)cc1`, which IC50 (HT-29) is on record?
**A.** Its IC50 is 211 µM.

**Q.** What about the logP [1] of the same molecule?
**A.** Its logP is 2.93.

**Q.** Which inhibition [2] does the source give for `Oc1ccc(/C=C/c2cc(O)cc(O)c2)cc1` [RESVERATROL] here?
**A.** The inhibition was 21.3%.

**Q.** And the IC50 (HT-29)?
**A.** The IC50 was 78 µM.

**Q.** And the IC50 (MIA PaCa-2)?
**A.** The IC50 was 132 µM.

**Q.** And the inhibition [14]?
**A.** The inhibition was 2.3%.

**Q.** What does the source list for `COc1ccc(-c2cc3cc(C)cc(C)c3[nH]2)cc1`?
**A.** IC50 (HT-29): 331 µM; logP [1]: 4.15

**Q.** Which IC50 (HT-29) does the source give for `COc1ccc(/C=C/c2cc(OC)c(OC)c(OC)c2)c(OC)c1` here?
**A.** The IC50 was 12 µM.

**Q.** And the IC50 (MIA PaCa-2)?
**A.** The IC50 was 28 µM.

**Q.** What about the logP [1] of the same molecule?
**A.** The logP was 3.59.

**Q.** With `COc1ccc(/C=C/c2cc(OC)cc(OC)c2)cc1` [TRISMETHOXYRESVERATROL] as the molecule, how does the IC50 (MIA PaCa-2) read?
**A.** The IC50 was 35 µM.

**Q.** What about the logP [1] of the same molecule?
**A.** The logP was 3.85.

**Q.** Which IC50 (HT-29) does the source give for `CCCCCCCCCCCC(=O)Oc1ccc(C=Cc2cc(OC(=O)CCCCCCCCCCC)cc(OC(=O)CCCCCCCCCCC)c2)cc1` here?
**A.** Its IC50 is 134 µM.

**Q.** And the IC50 (MIA PaCa-2)?
**A.** The IC50 was 198 µM.

**Q.** And the logP [1]?
**A.** Its logP is greater than 11.2.

**Q.** For `Oc1ccc2cc(-c3cc(O)c(O)c(O)c3)oc2c1`, which IC50 (HT-29) is on record?
**A.** Its IC50 is 56 µM.

**Q.** What about the logP [1] of the same molecule?
**A.** The logP was 1.82.

**Q.** What about the inhibition at 0.2 µM (HCT cell line [3]) of the same molecule?
**A.** Its inhibition at 0.2 µM is 15.6%.

**Q.** And the inhibition at 2 µM (HCT cell line [4])?
**A.** The inhibition at 2 µM was 0.5%.

**Q.** And the inhibition at 20 µM (HCT cell line [5])?
**A.** Its inhibition at 20 µM is 0%.

**Q.** And the inhibition at 0.2 µM (RKO)?
**A.** Its inhibition at 0.2 µM is 2.7%.

**Q.** What about the inhibition at 2 µM (HCT-116 [6]) of the same molecule?
**A.** The inhibition at 2 µM was 33%.

**Q.** And the inhibition at 20 µM (HCT-116 [7])?
**A.** Its inhibition at 20 µM is 85.9%.

**Q.** What about the inhibition at 0.2 µM (COLO 320 [8]) of the same molecule?
**A.** The inhibition at 0.2 µM was 0%.

**Q.** And the inhibition at 2 µM (COLO 320 [9])?
**A.** The inhibition at 2 µM was 0%.

**Q.** What about the inhibition at 20 µM (COLO 320 [10]) of the same molecule?
**A.** Its inhibition at 20 µM is 0%.

**Q.** And the inhibition at 0.2 µM (SNU-C1 [11])?
**A.** The inhibition at 0.2 µM was 5.8%.

**Q.** And the inhibition at 2 µM (SNU-C1 [12])?
**A.** The inhibition at 2 µM was 3.1%.

**Q.** And the inhibition at 20 µM (SNU-C1 [13])?
**A.** The inhibition at 20 µM was 11.2%.

**Q.** And the inhibition [14]?
**A.** The inhibition was 59.9%.

**Q.** What about the IC50 [15] of the same molecule?
**A.** Its IC50 is 2.77 µM.

**Q.** Which IC50 (HT-29) does the source give for `COc1ccc(OC)c(-c2cc3ccc(OCc4ccccc4)cc3[nH]2)c1` here?
**A.** The IC50 was 239 µM.

**Q.** And the logP [1]?
**A.** The logP was 5.15.

**Q.** And the inhibition at 0.2 µM (HCT cell line [3])?
**A.** The inhibition at 0.2 µM was 0%.

**Q.** What about the inhibition at 2 µM (HCT cell line [4]) of the same molecule?
**A.** Its inhibition at 2 µM is 6.9%.

**Q.** What about the inhibition at 20 µM (HCT cell line [5]) of the same molecule?
**A.** The inhibition at 20 µM was 48.9%.

**Q.** What about the inhibition at 0.2 µM (RKO) of the same molecule?
**A.** Its inhibition at 0.2 µM is 77.3%.

**Q.** What about the inhibition at 2 µM (HCT-116 [6]) of the same molecule?
**A.** The inhibition at 2 µM was 45.6%.

**Q.** And the inhibition at 20 µM (HCT-116 [7])?
**A.** Its inhibition at 20 µM is 89.7%.

**Q.** And the inhibition at 0.2 µM (COLO 320 [8])?
**A.** The inhibition at 0.2 µM was 0%.

**Q.** What about the inhibition at 2 µM (COLO 320 [9]) of the same molecule?
**A.** The inhibition at 2 µM was 0%.

**Q.** And the inhibition at 20 µM (COLO 320 [10])?
**A.** The inhibition at 20 µM was 0%.

**Q.** What about the inhibition at 0.2 µM (SNU-C1 [11]) of the same molecule?
**A.** Its inhibition at 0.2 µM is 7.4%.

**Q.** And the inhibition at 2 µM (SNU-C1 [12])?
**A.** Its inhibition at 2 µM is 13.9%.

**Q.** What about the inhibition at 20 µM (SNU-C1 [13]) of the same molecule?
**A.** Its inhibition at 20 µM is 44.5%.

**Q.** For `Oc1cc(O)cc(-c2cc3ccc(O)cc3o2)c1` [MORACIN M], which IC50 (HT-29) is on record?
**A.** The IC50 was 73 µM.

**Q.** What about the logP [1] of the same molecule?
**A.** Its logP is 2.21.

**Q.** Which results are given for `COc1ccc(OC)c(-c2cc3ccc(O)cc3[nH]2)c1`?
**A.** IC50 (HT-29): 10 µM; logP [1]: 2.66; inhibition at 0.2 µM (HCT cell line [3]): 0%; inhibition at 2 µM (HCT cell line [4]): 0%; inhibition at 20 µM (HCT cell line [5]): 6.3%; inhibition at 0.2 µM (RKO): 9.4%; inhibition at 2 µM (HCT-116 [6]): 0%; inhibition at 20 µM (HCT-116 [7]): 0%; inhibition at 0.2 µM (COLO 320 [8]): 0%; inhibition at 2 µM (COLO 320 [9]): 0%; inhibition at 20 µM (COLO 320 [10]): 55.3%; inhibition at 0.2 µM (SNU-C1 [11]): 0%; inhibition at 2 µM (SNU-C1 [12]): 0%; inhibition at 20 µM (SNU-C1 [13]): 30.3%

**Q.** What does the source list for `OCCOc1ccc(/C=C/c2cc(OCCO)cc(OCCO)c2)cc1`?
**A.** IC50 (HT-29): 23 µM; IC50 (MIA PaCa-2): 79 µM; logP [1]: 2.29

**Q.** Which IC50 (HT-29) does the source give for `COc1cc(OC)cc(-c2cc3ccc(O)cc3o2)c1` here?
**A.** The IC50 was 19 µM.

**Q.** And the logP [1]?
**A.** Its logP is 2.74.

**Q.** Which results are given for `CC(C)(C)C(=O)Oc1ccc(/C=C/c2cc(OC(=O)C(C)(C)C)cc(OC(=O)C(C)(C)C)c2)cc1`?
**A.** IC50 (HT-29): 56 µM; IC50 (MIA PaCa-2): 39 µM; logP [1]: 8.76
